Source: ChEMBL document CHEMBL1255370, “Activity of pradofloxacin against Porphyromonas and Prevotella spp. Implicated in periodontal disease in dogs: susceptibility test data from a European multicenter study” (2008)
In brackets after ≈: the same amount, converted by molar mass.

How the values were obtained:
[1] = tested on: Porphyromonas; assay: Antimicrobial activity against Porphyromonas isolated from canine periodontal pockets after 48 hrs by agar dilution method; format: functional
Summary of the method: (§1)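 Isolates came from canine periodontal pockets (2004–2006, six countries; dogs without antimicrobials for ≥4 weeks), cultured anaerobically at 35 ± 1°C and identified by Biolog. MICs were found by CLSI M11-A6 agar dilution on brucella blood agar with hemin and vitamin K, using a multipoint inoculator under strict anaerobiosis for up to 48 h. QC strains were B. fragilis ATCC 25285 and E. lentum ATCC 43055.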

[2] = tested on: Porphyromonas asaccharolytica; assay: Antimicrobial activity against Porphyromonas asaccharolyticus isolated from canine periodontal pockets after 48 hrs by agar dilution method; format: functional; summary of the method: as §1
[3] = tested on: Porphyromonas circumdentaria; assay: Antimicrobial activity against Porphyromonas circumdentaria isolated from canine periodontal pockets after 48 hrs by agar dilution method; format: functional; summary of the method: as §1
[4] = tested on: Porphyromonas levii; assay: Antimicrobial activity against Porphyromonas levii isolated from canine periodontal pockets after 48 hrs by agar dilution method; format: functional; summary of the method: as §1
[5] = tested on: Porphyromonas macacae; assay: Antimicrobial activity against Porphyromonas macacae isolated from canine periodontal pockets after 48 hrs by agar dilution method; format: functional; summary of the method: as §1
[6] = tested on: Porphyromonas macacae; assay: Antimicrobial activity against Porphyromonas salivosa isolated from canine periodontal pockets after 48 hrs by agar dilution method; format: functional; summary of the method: as §1
[7] = tested on: Prevotella buccae; assay: Antimicrobial activity against Prevotella buccae isolated from canine periodontal pockets after 48 hrs by agar dilution method; format: functional; settings: Segatella buccae; summary of the method: as §1
[8] = tested on: Prevotella corporis; assay: Antimicrobial activity against Prevotella corporis isolated from canine periodontal pockets after 48 hrs by agar dilution method; format: functional; summary of the method: as §1
[9] = tested on: Prevotella denticola; assay: Antimicrobial activity against Prevotella denticola isolated from canine periodontal pockets after 48 hrs by agar dilution method; format: functional; summary of the method: as §1
[10] = tested on: Prevotella disiens; assay: Antimicrobial activity against Prevotella disiens isolated from canine periodontal pockets after 48 hrs by agar dilution method; format: functional; summary of the method: as §1
[11] = tested on: Bacteroides heparinolyticus; assay: Antimicrobial activity against Bacteroides heparinolyticus isolated from canine periodontal pockets after 48 hrs by agar dilution method; format: functional; settings: Prevotella heparinolytica; summary of the method: as §1
[12] = tested on: Prevotella intermedia; assay: Antimicrobial activity against Prevotella intermedia isolated from canine periodontal pockets after 48 hrs by agar dilution method; format: functional; summary of the method: as §1
[13] = tested on: Hoylesella loescheii; assay: Antimicrobial activity against Prevotella loescheii isolated from canine periodontal pockets after 48 hrs by agar dilution method; format: functional; summary of the method: as §1
[14] = tested on: Prevotella nigrescens; assay: Antimicrobial activity against Prevotella nigrescens isolated from canine periodontal pockets after 48 hrs by agar dilution method; format: functional; summary of the method: as §1
[15] = tested on: Hoylesella oralis; assay: Antimicrobial activity against Prevotella oralis isolated from canine periodontal pockets after 48 hrs by agar dilution method; format: functional; summary of the method: as §1
[16] = tested on: Prevotella oris; assay: Antimicrobial activity against Prevotella oris isolated from canine periodontal pockets after 48 hrs by agar dilution method; format: functional; settings: Segatella oris; summary of the method: as §1
[17] = tested on: Prevotella oulorum; assay: Antimicrobial activity against Prevotella oulorum isolated from canine periodontal pockets after 48 hrs by agar dilution method; format: functional; settings: Segatella oulorum; summary of the method: as §1
[18] = tested on: Bacteroides zoogleoformans; assay: Antimicrobial activity against Bacteroides zoogleoformans isolated from canine periodontal pockets after 48 hrs by agar dilution method; format: functional; summary of the method: as §1
[19] = tested on: Prevotella sp.; assay: Antimicrobial activity against Prevotella sp. isolated from canine periodontal pockets after 48 hrs by agar dilution method; format: functional; summary of the method: as §1
[20] = tested on: Porphyromonas gingivalis; assay: Antimicrobial activity against Porphyromonas gingivalis isolated from canine periodontal pockets after 48 hrs by agar dilution method

Row | MIC50 [2] [mg/L] | MIC90 [2] [mg/L] | MIC50 [3] [mg/L] | MIC90 [3] [mg/L] | MIC50 [4] [mg/L] | MIC90 [4] [mg/L] | MIC50 [5] [mg/L] | MIC90 [5] [mg/L] | MIC50 [6] [mg/L] | MIC90 [6] [mg/L] | MIC [7] [mg/L] | MIC50 [8] [mg/L] | MIC90 [8] [mg/L] | MIC50 [9] [mg/L] | MIC50 [10] [mg/L] | MIC50 [11] [mg/L] | MIC90 [11] [mg/L] | MIC50 [12] [mg/L] | MIC50 [14] [mg/L] | Structure (SMILES) | MIC [13] [mg/L] | further results
1 | – | – | – | – | – | – | – | – | – | – | – | – | – | – | – | – | – | – | – | NC1CCN(c2c(F)cc3c(=O)c(C(=O)O)cn(C4CC4)c3c2Cl)C1 (configuration not stated) [CLINAFLOXACIN] | – | MIC90 [1]: 0.125 mg/L (≈ 0.342 µM)
2 | 0.031 (≈ 0.181 µM) | 0.125 (≈ 0.73 µM) | 0.125 (≈ 0.73 µM) | 0.25 (≈ 1.46 µM) | 0.062 (≈ 0.362 µM) | 0.125 (≈ 0.73 µM) | 0.125 (≈ 0.73 µM) | 0.25 (≈ 1.46 µM) | 0.25 (≈ 1.46 µM) | 0.5 (≈ 2.92 µM) | 0.5 (≈ 2.92 µM) | 0.062 (≈ 0.362 µM) | 0.25 (≈ 1.46 µM) | 0.125 (≈ 0.73 µM) | 0.062 (≈ 0.362 µM) | 0.25 (≈ 1.46 µM) | 0.5 (≈ 2.92 µM) | ≤ 0.016 | 0.125 (≈ 0.73 µM) | Cc1ncc([N+](=O)[O-])n1CCO [METRONIDAZOLE] | 0.062 (≈ 0.362 µM) | MIC [12]: ≤ 0.016 mg/L; MIC90 [14]: 0.5 mg/L (≈ 2.92 µM); MIC50 [15]: 0.25 mg/L (≈ 1.46 µM); MIC50 [16]: 0.5 mg/L (≈ 2.92 µM); MIC [17]: 0.25 mg/L (≈ 1.46 µM); MIC [18]: 0.125 mg/L (≈ 0.73 µM); MIC50 [19]: 0.25 mg/L (≈ 1.46 µM); MIC90 [19]: 0.5 mg/L (≈ 2.92 µM); MIC50 [20]: 0.062 mg/L (≈ 0.362 µM); MIC90 [20]: 0.25 mg/L (≈ 1.46 µM)
3 | 0.062 (≈ 0.156 µM) | 0.062 (≈ 0.156 µM) | 0.062 (≈ 0.156 µM) | 0.25 (≈ 0.631 µM) | 0.062 (≈ 0.156 µM) | 0.125 (≈ 0.315 µM) | 0.062 (≈ 0.156 µM) | 0.125 (≈ 0.315 µM) | 0.125 (≈ 0.315 µM) | 0.125 (≈ 0.315 µM) | 0.25 (≈ 0.631 µM) | 0.062 (≈ 0.156 µM) | 0.125 (≈ 0.315 µM) | 0.062 (≈ 0.156 µM) | 0.062 (≈ 0.156 µM) | 0.062 (≈ 0.156 µM) | 0.25 (≈ 0.631 µM) | 0.031 (≈ 0.0782 µM) | 0.062 (≈ 0.156 µM) | N#Cc1c(N2C[C@@H]3CCCN[C@@H]3C2)c(F)cc2c(=O)c(C(=O)O)cn(C3CC3)c12 [PRADOFLOXACIN] | 0.062 (≈ 0.156 µM) | MIC [9]: 0.062 mg/L (≈ 0.156 µM); MIC90 [14]: 0.25 mg/L (≈ 0.631 µM); MIC [15]: 0.062 mg/L (≈ 0.156 µM); MIC50 [15]: 0.062 mg/L (≈ 0.156 µM); MIC50 [16]: 0.062 mg/L (≈ 0.156 µM); MIC [17]: 0.031 mg/L (≈ 0.0782 µM); MIC [18]: 0.125 mg/L (≈ 0.315 µM); MIC50 [19]: 0.062 mg/L (≈ 0.156 µM); MIC90 [19]: 0.25 mg/L (≈ 0.631 µM); MIC50 [20]: 0.031 mg/L (≈ 0.0782 µM); MIC90 [20]: 0.125 mg/L (≈ 0.315 µM)
